Dynein cargo inh: blocks dynein driven cargo transport along microtubules; 3617.4 mouse cells, GR-EGFP nuclear translocation imaging; test concentration mostly 20 µM; stimulated with dexamethasone, 1 µM; active compounds read low; z-score, hits read low; actives 0.47% (n = 220,000); AID 1381;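 active = plate z-score of nuclear minus cytoplasmic receptor signal below a set negative limit, without overly bright fluorescence or cell loss, cut at about -3.5 in these data, passing the limit was not always enough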;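 also: z-score of nuclear minus cytoplasmic ring GR-EGFP intensity difference per well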
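Schedule: 48 h induction, then 1 h compound, then 30 min agonist, 37 °C. Buffer or medium: tetracycline-free induction medium containing charcoal-stripped FBS. Reagent: 1.0 µM final dexamethasone stimulus. Evaluation: nuclear versus cytoplasmic GR-EGFP signal, averaged per well. Signal: high-content fluorescence imaging after fixation.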
KCC2 mod: modulators of human KCC2 chloride dependent transport | Q9H2X9 | KCC2 cells, thallium flux FluoZin-2 fluorescence | B-score of Tl+ flux slope (higher = more flux/activation; lower = inhibition) at 10 µM | actives 2.2% (n = 190,000) | AID 1456;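 active = thallium flux slope and its plate-corrected score both differing from the plate sample mean at a set confidence after two filtering rounds, in either direction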;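 also: slope of fluorescence scaled to starting intensity during 10 to 20 s after thallium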
Autophagy mod: alters autophagy in cells | MEF GFP-LC3 puncta imaging; test concentration mostly 10 µM | calls only at 10 µM (by protocol) | actives 0.98% (n = 190,000);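 active = percentage of spot-positive cells more than 3 SD above its plate mean, without a fluorescence outlier flag or 80% toxicity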;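 also: spot-positive cell cutoff set from DMSO-treated cells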
ROMK primary: human ROMK K+ channel modulation, primary screen. P48048. Tet-inducible ROMK, thallium flux fluorescence; actives lie on both sides. actives 2% (n = 130,000). B-score at 10 µM;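 active = signal ratio slope over the read window, or its plate-corrected B-score, at least 3 SD from the plate mean, either direction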;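 also: B-score of the F/F0 ratio slope over 7 to 12 s after thallium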
Target sequence (P48048 whole entry, looked up): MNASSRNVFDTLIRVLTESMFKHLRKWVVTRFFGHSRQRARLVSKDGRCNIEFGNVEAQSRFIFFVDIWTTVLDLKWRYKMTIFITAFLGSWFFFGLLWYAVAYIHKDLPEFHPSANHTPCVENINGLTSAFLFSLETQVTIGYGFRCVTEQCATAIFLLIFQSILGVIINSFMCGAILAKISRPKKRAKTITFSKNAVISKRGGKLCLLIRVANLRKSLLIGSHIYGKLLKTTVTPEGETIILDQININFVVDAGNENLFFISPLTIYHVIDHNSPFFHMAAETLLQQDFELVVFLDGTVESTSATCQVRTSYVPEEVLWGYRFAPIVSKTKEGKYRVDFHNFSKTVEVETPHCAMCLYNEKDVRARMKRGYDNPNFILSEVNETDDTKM
Redox H2O2 prof: compounds producing H2O2 with reducing agent – biochemical, NIH compound library profiling, artefact control for MLSCN library redox annotation, primary screen; DTT-dependent redox cycling H2O2, phenol red/HRP absorbance; 100% = 100 µM peroxide control, 0% = buffer; actives 0.03% (n = 200,000); AID 878; activation, % at 10 µM;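 active = activation of at least 50% relative to the plate's high and low controls in the primary single-dose screen; inactive = activation below 50%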;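 also: compound incubated with DTT at 0.8 mM final as the reducing agent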
* hit, by the source's call; i = inactive; . = no result shown; + = active, no number. A selection: hits, their analogues and other compounds. The true share with any hit is near 4.1%.

SMILES	Dynein cargo inh	KCC2 mod	Autophagy mod	ROMK primary	Redox H2O2 prof
COC(=O)c1cc(C(=O)c2ccc(Cl)cc2)n2c(=O)/c(=C\N(C)C)sc12	-0.336	0.7	+	-0.178	-1.8
CC(=O)CCc1ccc(OCCCCN2CCC(Cc3ccccc3)CC2)cc1	-0.259	-2.78	+	-0.994	-0.6
CCN(CC)C(=O)c1sc2nc(-c3cccs3)cc(-c3ccc(Cl)cc3)c2c1N	0.942	i	+	.	-4.9
CCNC(=S)N/N=C(\C)c1cc2ccccc2o1	-0.981	9.11*	i	.	0.2
Cc1ccc(S(=O)(=O)Oc2ccccc2/C=N/NC(N)=S)cc1	-0.287	0.695	+	-0.00653	-0.1
CCC(C)Nc1nc(OCC(F)(F)F)nc(OCC(F)(F)F)n1 (stereo unspecified)	1.38	-1.57	i	.	2.7
COc1ccc(Br)cc1CN(C)CC(=O)NCCc1ccccc1	-0.476	-0.469	i	-0.814	0.1
Cc1ccc2sc(NNC(=O)c3cc(=O)c4ccccc4o3)nc2c1C	2.64	-3.28*	i	.	3.7
O=c1c2c(nc3c(-c4cccc(Br)c4)c[nH]n13)CCCC2	-1.14	20.5*	i	.	-1.2
CC(C)n1c(NCc2ccc(N(C)C)cc2)nc2ccccc21	-0.425	-0.166	+	-0.851	1.0
CCOC(=O)c1ccc(-c2ccc(C3Nc4ccccc4C(=O)N3O)o2)cc1 (stereo unspecified)	0.203	7.11*	i	-3.77*	-0.2
CCN(CC)C(=S)NC(=O)Cc1ccccc1	0.779	0.974	i	-0.195	-1.0
CC(C)CNC(=O)[C@H](Cc1ccccc1)NC(=O)c1ccco1	1.07	-1.07	i	3.2*	2.6
Cc1cc(C)nc(SCc2ccc(C(=O)N/N=C/C3CCCCC3)cc2)n1	0.0759	-0.409	+	-0.285	-0.2
O=c1c2cccnc2[nH]c(=S)n1Cc1ccccc1	0.223	5.49*	i	.	-0.1
COc1ccc(C(=O)Cn2nnc(-c3ccccc3NC(=O)C3CCCCC3)n2)cc1	0.17	-0.343	i	-0.834	0.1
O=C(Nc1nnc(-c2ccco2)o1)c1ccc2ccccc2c1	0.162	38.5*	i	0.834	-0.1
Nc1c(C(=O)Nc2nccs2)sc2nc(-c3cccs3)cc(C(F)(F)F)c12	-1.3	0.457	+	-2.22	1.8
Cc1ccc(C)c(NC(=O)CN(C)S(=O)(=O)c2cccc3cccnc23)c1	-0.361	-0.415	.	0.817	.
CN(C)c1ccc(C(=O)c2ccc(N(C)C)c3ccccc23)cc1	-0.283	-0.229	+	1.89	-1.0
COc1cc(/C=C/C(=O)c2ccc(Cl)s2)cc(OC)c1O	-4*	-0.66	i	.	1.1
C=CCN(c1ccccc1)S(=O)(=O)c1cccc(C(=O)OCC(=O)NC2CC2)c1	0.133	-0.0106	+	-0.616	-0.9
Cn1c(=O)n(C)c2cc(S(=O)(=O)Nc3cc(Cl)ccc3O)ccc21	-0.812	-0.377	i	-1.39	0.8
CC1CN(S(=O)(=O)c2cccc(C(F)(F)F)c2)CC(C)O1 (stereo unspecified)	-0.992	-0.221	.	.	.
OCCC1CN(Cc2nc3ccccc3s2)CCN1C1CCCC1 (stereo unspecified)	1.74	-0.0926	i	-0.522	0.7
SMILES	Dynein cargo inh	KCC2 mod	Autophagy mod	ROMK primary	Redox H2O2 prof
O=C(NC1CCCCC1NC(=O)c1cccs1)c1cccs1 (stereo unspecified)	-0.816	0.238	i	.	-3.0
Cc1c(N2C(=O)/C(=C/c3cccc4ccccc34)SC2=S)c(=O)n(-c2ccccc2)n1C	-0.396	-6.8*	i	.	-4.2
CC(Sc1nnc(-c2ccc(Cl)cc2)n1C)C(N)=O (stereo unspecified)	-0.757	.	i	.	1.0
CCN(CC)c1ccc2cc(C(C)=O)c(=O)oc2c1	-0.31	i	i	.	-3.9
COc1ccc2oc(=Nc3cc(F)ccc3F)c(C(N)=O)cc2c1	1.33	0.0143	+	.	0.1
Cc1csc2ncc(C(=O)N3CCCc4ccccc43)c(=O)n12	-0.608	0.228	i	.	-1.5
